# Screening data as filed in PubChem.
# A selection: hits, their analogues and other compounds. The true share with any hit is near 2.7%.
# RAM network inh: blocks the yeast RAM network; S. cerevisiae dse1pr::URA3 reporter, 5-FOA growth OD615, 2 d; analog-sensitive cbk1-as2 kinase mutant strain; inhibition, % at 50 µM; 1.8% of 190,000 active; AID 868;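 active = inhibition above a set limit, 3 SD over mean compound inhibition, cut at about 8.4% in these data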;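 note: inhibition rescues growth on 5-FOA so higher OD means more RAM inhibition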
# Yeast life ext: yeast lifespan extension; AID 775; inhibition of the nicotinamide effect, % at 10 µM; S. cerevisiae growth with nicotinamide, OD615; deaD strain in restrictive glucose medium; 0.68% of 130,000 active;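 active = inhibition above a set limit, placed 3 SD over the median of all compounds, cut at about 26% in these data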
#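 Assay system: DeaD-strain S. cerevisiae. Medium: CSMM-D glucose medium, restrictive. Reagent: nicotinamide, 1.5 mM, co-present with compound. Compound: 10 µM single point, 0.25% DMSO. Schedule: culture preincubation 4 h, compound exposure 48 h, both 30 °C. Detection: absorbance at 615 nm.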
# Yeast growth inh: chemicals that inhibit yeast BB579 growth in restrictive medium (lifespan-shortening candidates). S. cerevisiae BB579 growth, OD615, 48 h. inhibition, % at 10 µM. 0.51% of 140,000 active;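 active = inhibition above a set limit, 3 SD over the mean compound inhibition, cut at about 44% in these data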
#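 Test system: DeaD yeast strain BB579 / Buffer or medium: restrictive glucose-based CSMM-D medium / Doses: single 10 µM dose / Schedule: 4 h cell preincubation, 48 h compound exposure, 30 °C humidified / Technique: culture absorbance at 615 nm / Controls: amphotericin B positive control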
# SDO1 yeast rescue: restores growth of sdo1-depleted yeast; z-score at 10 µM; 0.21% of 140,000 active; S. cerevisiae sdo1-depleted JHY4D growth rescue, OD600 30 h; hits give high values; pdr5 snq2 efflux-pump mutant strain;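 active = z-score above 3 at both the 24 hr and the 30 hr optical density reads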
# A number is an active result; n = inactive; x = no result shown.
SMILES,RAM network inh,Yeast life ext,Yeast growth inh,SDO1 yeast rescue
CCOc1ccc2c(c1)c(N=Nc1cccc(C(=O)O)c1)c(O)n2C,10,n,n,n
CCCC1COC(Cn2cncn2)(c2ccc(C)cc2)O1 (stereo not drawn),n,n,94.3,n
COc1ccc(NS(=O)(=O)c2cc(NC(=O)c3cc(=O)c4ccccc4o3)ccc2OC)cc1,9.6,x,x,x
O=C(COC(=O)/C=C/c1ccc(Cl)cc1)Nc1ccccc1,n,x,x,x
CCN1CCN(c2ncnc3c2sc(=S)n3-c2ccccc2)CC1,n,n,46.3,n
CC(/C=C1\N=C(SCc2ccccc2)SC1=O)=C\c1ccccc1,9.9,n,n,n
Cc1ccc(N=Nc2c(N)[nH]n3c(=O)cc(-c4ccccc4)nc23)cc1,8.7,n,n,n
Cc1ccc(-c2nc(-c3ccc(Cl)cc3)sc2CC(=O)O)c(C)c1,9.6,x,x,x
Cc1ccccc1OC1C(=O)N(Cc2ccc3c(c2)OCO3)C1c1sccc1C (stereo not drawn),10,n,n,n
Cc1ccc(S(=O)(=O)NCCC(=O)Nc2nccs2)cc1,n,x,x,x
CCCCNC(=O)[C@H](CSCc1ccccc1)N1Cc2ccccc2C1=O,n,n,n,n
CCOc1ccc2nc(NCCNC(=O)Nc3ccccc3)c(C#N)cc2c1,n,104,n,n
CC1(C)NC(=O)N(CC(O)COc2cc3ccccc3cc2C(=O)N2CCCCC2)C1=O (stereo not drawn),n,n,n,n
COc1cc(OC)cc(C(=O)N[C@H](C(=O)OCC(=O)Nc2ccc(C(C)C)cc2)C(C)C)c1,8.5,n,n,n
Cc1c(N=Nc2c(-c3ccc([N+](=O)[O-])cc3)[nH]n(C(N)=S)c2=O)cccc1[N+](=O)[O-],11,x,x,x
CCOC(=O)c1sc(NC(=O)Nc2cccc(Cl)c2)cc1C,9.0,n,n,n
COCCCn1c(SCc2ccccc2)nc2cc(OC)c(OC)cc2c1=N,n,n,n,n
O=C(N/N=C/c1cc(Br)cc(Br)c1O)c1ccncc1,n,x,x,x
CCc1cc2c(SCC(=O)C(C#N)=C3N(C)c4ccccc4N3C)ncnc2s1,9.0,n,n,n
CCOc1ccc(C(=O)N2CCCC2)cc1OC,n,n,n,n
O=C(c1cc(COc2ccc(F)cc2Cl)on1)N1CCc2ccccc2C1,10,x,x,x
COC(=O)c1sccc1NC(=O)CSc1ccccc1NC(=O)CNC(C)C,n,x,x,x
Cc1c(C(=O)N/N=C/c2ccc(Cl)cc2)[nH]c2ccc(Cl)cc12,8.5,n,n,n
Cc1ccc(NC(=O)C2C(c3ccccc3)C=CC(c3ccccc3)C2C(=O)O)cc1 (stereo not drawn),n,30,n,n
O=C(CCCN1C(=O)/C(=C/c2cccc(Br)c2)SC1=S)Nc1ccccn1,n,n,n,n
SMILES,RAM network inh,Yeast life ext,Yeast growth inh,SDO1 yeast rescue
CC(C)(C)c1ccc(OCc2nc(-c3ccccn3)no2)c(Br)c1,n,n,n,n
COC(=O)[C@H](C)NC(=O)Nc1ccc(OC)cc1OC,n,n,n,n
CC1CC1c1ccc(/C=C(\C#N)C(=O)Nc2cc(Cl)ccc2Cl)o1 (stereo not drawn),8.7,n,n,n
Cc1ccc(Nc2nnc(SCC(=O)NC3CCS(=O)(=O)C3)s2)c(C)c1 (stereo not drawn),n,x,x,x
FC(F)(F)c1cc(-c2ccco2)nc(N2CCN(Cc3ccccc3)CC2)n1,n,n,n,n
CCOC(=O)C1(CCOC)CCN(Cc2ccc(COC)o2)CC1,n,x,x,x
CCCCCCCCCSc1n[nH]c(N)n1,n,n,n,n
CCn1c(=O)c(C(=O)Nc2ccsc2C(=O)OC)c(O)c2ccccc21,n,n,n,n
COc1cccc(OC)c1C(=O)NC(=S)N1CCOCC1,n,x,x,x
CCn1c(C(=O)NCc2ccccn2)cc2sccc21,n,n,n,n
COc1ccc(CCNC(=O)CCc2nc3ccccc3[nH]2)cc1OC,n,x,x,x
Cc1cccc(N=Nc2ccc(O)c3ncccc23)c1,n,n,90.5,n
O=C1CC(c2ccco2)CC(O)=C1C=NCCN1CCN(C(=O)Nc2ccc(Cl)cc2)CC1 (stereo not drawn),n,n,n,n
COc1cc2c(cc1NC(=O)c1cccnc1)CCCC2,n,n,n,n
Oc1ccc(N=Nc2cccc(Cl)c2)cc1C=Nc1ccc(N2CCOCC2)cc1,n,n,79,n
CN1CCN(C(=O)CSc2ccc(C(F)(F)F)cc2[N+](=O)[O-])CC1,n,30,n,n
O=C(CSc1ccc(Cl)cc1)Nc1ccccc1Oc1ccccc1,n,n,n,n
O=C(CSc1oc(-c2ccc(F)cc2)nc1S(=O)(=O)c1ccc(F)cc1)NCC1CCCO1 (stereo not drawn),n,n,n,n
COc1cccc(NC(=O)CSc2nnc(-c3cc(C)n(-c4ccccc4)c3C)o2)c1,9.3,n,n,n
Cc1cc(NC(=O)CSc2nnc(-c3c[nH]c4ccccc34)n2-c2ccc(F)cc2)no1,n,x,x,x
COc1cccc(/C=C/C(=O)OCC(=O)Nc2ccc(Cl)c(S(=O)(=O)N(C)C)c2)c1,8.5,x,x,x
O=C1CC(c2ccc(F)cc2)CC(O)=C1C=NCCN1CCN(C(=O)Nc2ccccc2)CC1 (stereo not drawn),n,90,n,n
CCOC(=O)c1c(C)[nH]c(C)c1C(=O)COC(=O)c1ccc(S(=O)(=O)N(CC)CC)cc1,8.7,n,n,n
Clc1cccc(Cl)c1CSc1cc2c(nn1)-c1ccccc1CC2,n,n,n,n
CCOC(=O)c1cc2c(ccn2C)n1Cc1ccc(Cl)cc1,n,x,x,x
SMILES,RAM network inh,Yeast life ext,Yeast growth inh,SDO1 yeast rescue
Cc1cc(NC(=O)CCS(=O)(=O)c2nc(-c3ccccc3)cc(C(F)(F)F)n2)no1,n,x,n,n
Cn1cc(CNCc2cn(C)nc2-c2ccc(C3CCCCC3)cc2)cn1,n,x,x,x
CCN(CC)S(=O)(=O)c1ccc(C(=O)OCCN2C(=O)c3cccc4c(N5CCOCC5)ccc(c34)C2=O)cc1,10,n,n,n
COCC(C)NC(=O)c1cc(-c2ccc(O)cc2)on1 (stereo not drawn),n,n,n,n
COc1ccc(Nc2sc(C(=O)Nc3cccc(Cl)c3)c(N)c2C(=O)Nc2ccccc2OC)cc1,9.7,n,n,n
O=C(c1c(O)c2ccccc2oc1=O)C1CCCCC1,n,29,n,n
C=CCO/N=C/C1C(=O)CC(C)(C)CC1=O,n,39.0,n,n
Cc1nc2cc3ccccc3cc2c(=O)[nH]1,n,n,45,n
CCOc1ccc(-c2nc(-c3ccc(OC)cc3)no2)cc1OCC,9.1,n,n,n
CCOc1ccc(C2=NNC(c3cccs3)=Nc3ccc(OCC)cc32)cc1,n,47,n,n
CNC(=O)c1sc(N2N=C3/C(=C/c4ccccc4)CCCC3C2c2ccccc2)nc1C (stereo not drawn),9.9,n,n,n
COc1ccc(/C=C(/C(=O)NCc2ccccc2)c2ccccc2)cc1,11.3,n,n,n
COC(=O)c1ccc(OCc2cc(=O)n3ccsc3n2)cc1,n,n,n,n
COc1ccccc1N1CCN(C(=O)c2nn(-c3ccccc3OC)c(=O)c3ccccc23)CC1,n,n,n,n
O=C(O)c1ccccc1C(=O)Nc1ccc(Oc2ccc3ccccc3c2)cc1,n,x,x,x
COC(=O)CN(CCc1ccccc1)S(=O)(=O)c1ccc(OC)c(OC)c1,n,n,n,n
COc1ccccc1-n1cnc2cc(NCc3ccco3)ccc21,n,n,n,n
